According to the array DNA melting data of Ke et al. (doi:10.1101/2024.01.08.574731):

Columns and labels:
[1] = melting temperature; fluorescence melt of hairpins on a sequencing array, two-state fit, raised by 9.35 °C to match UV melts; conditions: sodium 0.088 M
Outline: (§1)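 Two-state fits, bootstrapped, provided melting temperature and folding enthalpy from Cy3 fluorescence normalised to pre-quench Cy3 and to control constructs. Library hairpins with annealed Cy3 and quencher oligos were imaged on a sequenced MiSeq flow cell in 50 mM Na-HEPES pH 8.0, 25 mM NaCl, at 2.5 °C intervals up to 60 °C. Four replicates were combined with inverse-variance weighting. A 9.35 °C upward shift was applied to fitted temperatures to match UV melts.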

[2] = folding enthalpy; higher = less favourable; fluorescence melt of hairpins on a sequencing array, two-state fit; conditions: sodium 0.088 M
Outline: as §1

| Sequence | Tm [1] | folding enthalpy [2] |
| --- | --- | --- |
| GTGCTCGAAAGAGGCCAC ((((((....)))..))) | 35.9 °C | -16 kcal/mol |
| GTGCTCGGAAACGAACAC (((.(((....))).))) | 47.6 °C | -35.3 kcal/mol |
| GTGCTCGGAAACGAGTAC ((.((((....)))).)) | 55.4 °C | -43.8 kcal/mol |
| GTGCTCGGAAACGGGTAC ((.(.((....)).).)) | 41.9 °C | -32.8 kcal/mol |
| GTGCTGCCGAAAGGCCAC (((..(((....)))))) | 48.1 °C | -11.5 kcal/mol |
| GTGCTGGGAAACCAGCGC (.(((((....))))).) | 61.6 °C | -29.5 kcal/mol |
| GTGCTGGGAAACCGGTAC ((.(.((....)).).)) | 42.1 °C | -33.1 kcal/mol |
| GTGCTTCGAAAGAATCAC (((.(((....))).))) | 41.6 °C | -35.5 kcal/mol |
| GTGCTTGGAAACAAGCAC (((((((....))))))) | 68.1 °C | -38.7 kcal/mol |
| GTGCTTGGAAACAAGCGC (.(((((....))))).) | 61.3 °C | -32.2 kcal/mol |
| GTGGAACGAAAGTTACAC (((.(((....))).))) | 57 °C | -40.4 kcal/mol |
| GTGGAACGAAAGTTTCAC (((.(((....))).))) | 53.2 °C | -42.7 kcal/mol |
| GTGGACGAAAGTCAGCAC ((((((....)))..))) | 40.3 °C | -16.1 kcal/mol |
| GTGGACGAAAGTCATCAC ((((((....)))..))) | 36.3 °C | -13.1 kcal/mol |
| GTGGACGAAAGTCCTCAC ((((((....)))..))) | 38 °C | -9.72 kcal/mol |
| GTGGACGAAAGTCTCAC ((((((....))).))) | 46.6 °C | -20.1 kcal/mol |
| GTGGACGCGAAAGCGCAC (((..(((....)))))) | 47.8 °C | -15.4 kcal/mol |
| GTGGACGGAAACATCCAC (((((.(....).))))) | 43.6 °C | -31.8 kcal/mol |
| GTGGAGACGAAAGTCCAC (((..(((....)))))) | 47.6 °C | -22.8 kcal/mol |
| GTGGAGCGAAAGCTCAC (((.(((....)))))) | 52.1 °C | -12.1 kcal/mol |
| GTGGAGGGAAACCCCCAC ((((.((....)).)))) | 48.8 °C | -30.6 kcal/mol |
| GTGGAGGGAAACCTCCAC (((((((....))))))) | 66.5 °C | -40.9 kcal/mol |
| GTGGAGGGAAACCTTCAC (((.(((....))).))) | 47.3 °C | -31.9 kcal/mol |

| Sequence | Tm [1] | folding enthalpy [2] |
| --- | --- | --- |
| GTGGATCGAAAGATACAC (((.(((....))).))) | 55.9 °C | -44.2 kcal/mol |
| GTGGATCGAAAGATCAC (((.(((....)))))) | 48.8 °C | -13.3 kcal/mol |
| GTGGATGGAAACATCCGC (.(((((....))))).) | 56.1 °C | -28 kcal/mol |
| GTGGATGGAAACATTCAC (((.(((....))).))) | 46.6 °C | -45.5 kcal/mol |
| GTGGATGGAAACATTCGC (.(.(((....))).).) | 34.9 °C | -28.4 kcal/mol |
| GTGGATGGAAACGTCCAC (((((.(....).))))) | 53 °C | -47.6 kcal/mol |
| GTGGATTCGAAAGAACAC (((..(((....)))))) | 32 °C | -17.4 kcal/mol |
| GTGGCAGCGAAAGCTCAC (((..(((....)))))) | 43.7 °C | -12.4 kcal/mol |
| GTGGCCGAAAGGCACAC ((((((....))).))) | 63.1 °C | -15.1 kcal/mol |
| GTGGCCGAAAGGCGCCAC ((((((....)))..))) | 49 °C | -13.7 kcal/mol |
| GTGGCCGAAAGGCTTCAC ((((((....)))..))) | 33.6 °C | -12.4 kcal/mol |
| GTGGCCGCGAAAGCGCAC (((..(((....)))))) | 48.4 °C | -9.11 kcal/mol |
| GTGGCCGGAAACGACCAC ((((.((....)).)))) | 56.5 °C | -40.3 kcal/mol |
| GTGGCGGCGAAAGCCCAC (((..(((....)))))) | 54 °C | -15 kcal/mol |
| GTGGCGGGAAACCACCAC ((((.((....)).)))) | 51.5 °C | -35.4 kcal/mol |
| GTGGCGGGAAACCGCTGC (..((((....))))..) | 47.9 °C | -15.4 kcal/mol |
| GTGGCGGGAAACTGCCAC (((((.(....).))))) | 60.7 °C | -54.1 kcal/mol |
| GTGGCGGGAAACTGCCGC (.(((.(....).))).) | 53.5 °C | -22.2 kcal/mol |
| GTGGCTCGAAAGAGACAC (((.(((....))).))) | 68.9 °C | -40.1 kcal/mol |
| GTGGCTCGAAAGAGCAC (((.(((....)))))) | 51.2 °C | -11.8 kcal/mol |
| GTGGCTGGAAACAACCAC ((((.((....)).)))) | 45.8 °C | -34.4 kcal/mol |
| GTGGGACGAAAGTCTCAC (((.(((....))).))) | 60 °C | -36 kcal/mol |
| GTGGGAGAAATCCCAC ((((((....)))))) | 58.8 °C | -28.3 kcal/mol |

| Sequence | Tm [1] | folding enthalpy [2] |
| --- | --- | --- |
| GTGGGAGCGAAAGCTCAC (((..(((....)))))) | 62.9 °C | -19.2 kcal/mol |
| GTGGGAGGAAACCCCCAC (((((.(....).))))) | 50.3 °C | -38.8 kcal/mol |
| GTGGGAGGAAACTCCCGC (.(((((....))))).) | 56.7 °C | -33.4 kcal/mol |
| GTGGGATCGAAAGATCAC (((..(((....)))))) | 54.4 °C | -44.4 kcal/mol |
| GTGGGCACGAAAGTGCAC (((..(((....)))))) | 65.4 °C | -14.6 kcal/mol |
| GTGGGCCGAAAGGCTCAC (((.(((....))).))) | 69.2 °C | -29.6 kcal/mol |
| GTGGGCGAAAGCCACAC ((((((....))).))) | 59.9 °C | -14.4 kcal/mol |
| GTGGGCGAAAGCCATCAC ((((((....)))..))) | 39.7 °C | -11.4 kcal/mol |
| GTGGGCGAAAGCCGGCAC ((((((....)))..))) | 45.8 °C | -12.1 kcal/mol |
| GTGGGCTCGAAAGAGCAC (((..(((....)))))) | 65.5 °C | -26 kcal/mol |
| GTGGGGCCGAAAGGCCAC (((..(((....)))))) | 64.9 °C | -16.2 kcal/mol |
| GTGGGGGGAAACCCCCGC (.(((((....))))).) | 60 °C | -19.4 kcal/mol |
| GTGGGGGGAAACCCTCGC (.(.(((....))).).) | 40.8 °C | -17.2 kcal/mol |
| GTGGGGGGAAACCTCCAC ((((.((....)).)))) | 54.5 °C | -44.1 kcal/mol |
| GTGGGTCCGAAAGGACAC (((..(((....)))))) | 63 °C | -19 kcal/mol |
| GTGGGTCGAAAGACCAC (((.(((....)))))) | 57 °C | -14.3 kcal/mol |
| GTGGGTGGAAACACCCGC (.(((((....))))).) | 63.3 °C | -22.7 kcal/mol |
| GTGGGTGGAAACACTCAC (((.(((....))).))) | 52.1 °C | -37.2 kcal/mol |
| GTGGGTGGAAACGCCTAC ((.((.(....).)).)) | 41.9 °C | -25.3 kcal/mol |
| GTGGGTGGAAACGTCCAC ((((..(....)..)))) | 46 °C | -18.8 kcal/mol |
| GTGGTACGAAAGTAACAC (((.(((....))).))) | 58.2 °C | -40.3 kcal/mol |
| GTGGTACGAAAGTATCAC (((.(((....))).))) | 54.2 °C | -47.3 kcal/mol |
